Measurements: PMC6420060 (ACS applied materials & interfaces, 2018)

Tests used:
Assay type in all cases: physicochemical
[1] = Permeation into trapped giant unilamellar vesicles measured by FCS; conditions: 20 nM; for permeation into individual GUVs: 20% POPS
Procedure, shortened: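 POPC/POPS (4:1) GUVs, sucrose inside and glucose outside, ± 10 μM Ru complex for about 45 min. Held in BSA-coated microfluidic hydrodynamic traps with valves pressurised to 2 bar. 20 nM calcein in hosting buffer flushed in, valves reopened, static or under flow. After 30 min, FCS used a 488 nm laser at 60 μW. Curves fitted with a triplet term and corrected for buffer background. Permeation taken as N inside versus outside per vesicle.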

[2] = ζ-Potential of GUVs after incubation with Ru; conditions: GUVs containing 1 M sucrose measured in 1 M glucose, Zetasizer Nano ZSP
[3] = GUV size after incorporation of Ru; conditions: all samples pooled
Procedure, shortened: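 GUVs (POPC:POPS 4:1) made by emulsion transfer: 1 M sucrose/140 mM KCl/10 mM HEPES pH 7.4 inside, 1 M glucose/140 mM NaCl/10 mM HEPES outside. Incubated with 10 μM (final) Ru complex, typically 45 min, ± 200 μM (final) potassium ferricyanide. Imaged under a 60× water-immersion objective. Diameter taken at the z-plane of largest size, averaged over x and y. All vesicles pooled into histograms.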

Row | permeation into individual GUVs ([1]; with Ru(C17)2^2+, sub-20 μm vesicle diameters) | permeation into individual GUVs under flow ([1]; without Ru(C17)2^2+, nominal flow rates of 2, 5, 8, and 11 μL/min, larger vesicles (above 20 μm)) | permeation into individual GUVs ([1]; without Ru(C17)2^2+, vesicle diameter 20 μm) | permeation into individual GUVs ([1]; without Ru(C17)2^2+, vesicle diameter down to 10 μm) | ζ-potential of GUVs after incubation with Ru(C17)2^2+ ([2]; start of the period, pure GUVs with 20% POPS −90.8 ± 3.3 mV) | ζ-potential of GUVs after incubation with Ru(C17)2^2+ ([2]; up to 9 h after incubation) | vesicle diameter with Ru(C17)2^2+ and addition of potassium ferricyanide [3] | vesicle diameter upon incorporation of Ru(C17)2^2+ ([3]; 23.0 ± 6.6 without Ru(C17)2^2+) | Compound
1 | below 30% | below 10% | below 10% | 60% | – | – | – | – | O=C(O)CN(CC(=O)O)Cc1cc2c(cc1O)Oc1cc(O)c(CN(CC(=O)O)CC(=O)O)cc1C21OC(=O)c2ccccc21 [calcein]
2 | – | – | – | – | −11.7 ± 4.8 mV | −18.5 ± 2.6 mV | 15.8 ± 3.8 µm | 17.9 ± 4.8 nm | dihepta-decylated tris(bipyridine)ruthenium(II) complex [Ru(C17)2^2+]
